Test results published in ChEMBL document CHEMBL4251600, “Bioactive products from singlet oxygen photooxygenation of cannabinoids” (Eur J Med Chem, 2018).
Values after ≈ are worked out from the molar mass of the structure shown. Active and inactive are the calls of the source. The calls are words filed in the database; no cut-off is given here.

Tests used:
Plasmodium falciparum [1] = assay: Antiplasmodial activity against chloroquine-resistant Plasmodium falciparum W2 infected in red blood cells incubated for 72 hrs by parasite LDH release based colorimetric assay; format: functional, organism-based; conditions: W2, 72 h
Leishmania donovani = assay: Antileishmanial activity against Leishmania donovani promastigotes incubated for 48 hrs by alamar blue assay; format: functional, organism-based
Plasmodium falciparum [2] = assay: Antiplasmodial activity against chloroquine-sensitive Plasmodium falciparum D6 infected in red blood cells incubated for 72 hrs by parasite LDH release based colorimetric assay; format: functional, organism-based; conditions: D6, 72 h
Cannabinoid receptor 2 [3] = target: T1, Cannabinoid receptor 2 (Homo sapiens, UniProt P34972); assay: Agonist activity at recombinant human full length CB2 receptor expressed in HEK293 cell membranes after 2 hrs by [35S]GTP-gammaS binding assay; format: functional
Summary of the method: (§1)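 Membranes (20 µg/well) from HEK293 cells stably transfected with human CB1 or CB2 cDNA were incubated with test compound and 0.5 nM [35S]-GTP-γS. Buffer: 50 mM Tris-HCl, 0.2 mM EGTA, 9 mM MgCl2, 150 mM NaCl, 50 µM GDP, 1.4 mg/ml BSA. Incubation ran 2 h at 30°C and was stopped by vacuum filtration through GF/B filters with cold Tris-HCl. Nonspecific binding was taken with 40 µM GTP-γS.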

Cannabinoid receptor 1 [4] = target: T2, Cannabinoid receptor 1 (Homo sapiens, UniProt P21554); assay: Displacement of [3H]CP-55,940 from recombinant human full length CB1 receptor expressed in HEK293 cell membranes after 90 mins by topcount method
Cannabinoid receptor 1 [5] = target: T2, Cannabinoid receptor 1; assay: Agonist activity at recombinant human full length CB1 receptor expressed in HEK293 cell membranes after 2 hrs by [35S]GTP-gammaS binding assay; format: functional; summary of the method: as §1
Cannabinoid receptor 2 [6] = target: T1, Cannabinoid receptor 2; assay: Displacement of [3H]CP-55,940 from recombinant human full length CB2 receptor expressed in HEK293 cell membranes after 90 mins by topcount method
Nakaseomyces glabratus = assay: Antifungal activity against Candida glabrata by modified CLSI based method; format: functional, organism-based
Staphylococcus aureus [7] = assay: Antimicrobial activity against methicillin-resistant Staphylococcus aureus by modified CLSI based method; format: functional, organism-based
Pichia kudriavzevii = assay: Antifungal activity against Candida krusei by modified CLSI based method; format: functional, organism-based
Cryptococcus neoformans = assay: Antifungal activity against Cryptococcus neoformans by alamar blue assay; format: functional, organism-based
Staphylococcus aureus [8] = assay: Antimicrobial activity against Staphylococcus aureus by modified CLSI based method; format: functional, organism-based
Cannabinoid receptor 2 [9] = target: T1, Cannabinoid receptor 2; assay: Agonist activity at recombinant human full length CB2 receptor expressed in HEK293 cell membranes at 100 uM after 2 hrs by [35S]GTP-gammaS binding assay relative to CP-55,940; format: functional
Cannabinoid receptor 1 [10] = target: T2, Cannabinoid receptor 1; assay: Agonist activity at recombinant human full length CB1 receptor expressed in HEK293 cell membranes at 100 uM after 2 hrs by [35S]GTP-gammaS binding assay relative to CP-55,940; format: functional
KB = assay: Anticancer activity against human KB cells assessed as cell growth inhibition incubated for 48 hrs by neutral red dye based assay; format: functional
LLC-PK1 = assay: Cytotoxicity against pig LLC-PK1 cells assessed as cell growth inhibition incubated for 48 hrs by neutral red dye based assay; design: species or system Sus scrofa; conditions: Sus scrofa, LLC-PK1, 48 h; read-out: IC50
Vero = assay: Cytotoxicity against African green monkey Vero cells assessed as cell growth inhibition incubated for 48 hrs by neutral red dye based assay; conditions: Chlorocebus sabaeus
SK-OV-3 = assay: Anticancer activity against human SKOV3 cells assessed as cell growth inhibition incubated for 48 hrs by neutral red dye based assay; format: functional; conditions: SK-OV-3, 48 h
BT-549 = assay: Anticancer activity against human BT549 cells assessed as cell growth inhibition incubated for 48 hrs by neutral red dye based assay; format: functional; conditions: BT-549, 48 h
SK-MEL = assay: Anticancer activity against human SK-MEL cells assessed as cell growth inhibition up to 10 ug/ml incubated for 48 hrs by neutral red dye based assay; format: functional
[11] = Leishmania donovani, 48 h, read-out: IC50
[12] = Leishmania donovani, 48 h, read-out: IC90
[13] = Cryptococcus neoformans, read-out: IC50
[14] = Staphylococcus aureus, read-out: IC50
[15] = Cryptococcus neoformans, read-out: MIC
[16] = Staphylococcus aureus, read-out: MIC

T2 sequence (P21554 whole entry): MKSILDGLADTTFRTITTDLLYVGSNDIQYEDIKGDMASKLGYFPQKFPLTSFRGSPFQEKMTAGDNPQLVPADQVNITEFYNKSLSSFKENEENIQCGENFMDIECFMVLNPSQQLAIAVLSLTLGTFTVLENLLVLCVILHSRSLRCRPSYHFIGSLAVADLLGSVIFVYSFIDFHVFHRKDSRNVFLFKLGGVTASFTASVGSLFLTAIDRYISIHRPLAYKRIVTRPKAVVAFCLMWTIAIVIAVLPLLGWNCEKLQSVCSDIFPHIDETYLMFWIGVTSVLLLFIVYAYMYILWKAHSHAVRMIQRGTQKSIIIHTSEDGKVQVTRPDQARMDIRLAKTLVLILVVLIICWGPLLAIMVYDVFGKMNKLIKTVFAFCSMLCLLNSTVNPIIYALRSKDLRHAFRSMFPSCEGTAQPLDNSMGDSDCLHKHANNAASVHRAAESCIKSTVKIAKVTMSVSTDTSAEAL
T1 sequence (P34972 whole entry): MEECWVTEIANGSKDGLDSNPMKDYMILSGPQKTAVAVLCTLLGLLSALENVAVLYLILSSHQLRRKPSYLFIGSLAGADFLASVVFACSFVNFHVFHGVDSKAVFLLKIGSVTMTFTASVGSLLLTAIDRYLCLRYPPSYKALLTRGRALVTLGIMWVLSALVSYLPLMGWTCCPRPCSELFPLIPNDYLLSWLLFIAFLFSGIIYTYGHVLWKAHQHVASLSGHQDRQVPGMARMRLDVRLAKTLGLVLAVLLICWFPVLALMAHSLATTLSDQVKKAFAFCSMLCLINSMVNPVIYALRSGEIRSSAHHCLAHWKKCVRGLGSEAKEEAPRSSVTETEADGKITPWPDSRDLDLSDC

SMILES: CCCCCc1cc2c(c(OS(=O)(=O)c3ccc(C)cc3)c1)C1=C(CC[C@](C)(O)[C@H]1OCC)C(C)(C)O2
- IC50 (Plasmodium falciparum [1]): 1.8 µg/mL (≈ 3.4 µM)
- IC50 (Leishmania donovani; [11]): 4.5 µg/mL (≈ 8.51 µM)
- IC90 (Leishmania donovani; [12]): 22 µg/mL (≈ 41.6 µM)
- IC50 (Plasmodium falciparum [2]): 2.2 µg/mL (≈ 4.16 µM)

SMILES: CCCCCc1cc(O)c2c(c1)OC(C)(C)[C@@H]1C=C[C@@](C)(O)C[C@@H]21
- IC50 (Cannabinoid receptor 2 [3]): 11400 nM
- Ki (Cannabinoid receptor 2 [3]): 5700 nM
- IC50 (Cannabinoid receptor 1 [4]): 930 nM
- Ki (Cannabinoid receptor 1 [4]): 470 nM
- IC50 (Cannabinoid receptor 1 [5]): 387 nM
- Ki (Cannabinoid receptor 1 [5]): 193 nM
- IC50 (Cannabinoid receptor 2 [6]): 19 nM
- Ki (Cannabinoid receptor 2 [6]): 9.5 nM

SMILES: C=C1C[C@H]2c3c(O)cc(CCCCC)cc3OC(C)(C)[C@@H]2C[C@H]1O
- IC50 (Plasmodium falciparum [1]): 1.7 µg/mL (≈ 5.14 µM)
- IC50 (Nakaseomyces glabratus): Not Active
- MIC (Nakaseomyces glabratus): inactive
- IC50 (Staphylococcus aureus [7]): Not Active
- MIC (Staphylococcus aureus [7]): inactive
- IC50 (Plasmodium falciparum [2]): 2.4 µg/mL (≈ 7.26 µM)
- IC50 (Pichia kudriavzevii): Not Active
- MIC (Pichia kudriavzevii): inactive
- MIC (Cryptococcus neoformans): inactive
- IC50 (Cryptococcus neoformans; [13]): 8.34 µg/mL (≈ 25.2 µM)
- MIC (Staphylococcus aureus [8]): inactive
- IC50 (Staphylococcus aureus [8]; [14]): 10.7 µg/mL (≈ 32.4 µM)

SMILES: CCCCCc1cc2c(c(OS(=O)(=O)c3ccc(C)cc3)c1)[C@@H]1CC(C)(OO)C=C[C@H]1C(C)(C)O2 (stereo partly specified)
- Emax (Cannabinoid receptor 2 [9]): 90%
- IC50 (Cannabinoid receptor 2 [3]): 1750 nM
- Ki (Cannabinoid receptor 2 [3]): 876 nM
- IC50 (Cannabinoid receptor 1 [4]): 275 nM
- Ki (Cannabinoid receptor 1 [4]): 137 nM
- Emax (Cannabinoid receptor 1 [10]): 20%
- IC50 (Cannabinoid receptor 1 [5]): 97 nM
- Ki (Cannabinoid receptor 1 [5]): 48 nM
- IC50 (Cannabinoid receptor 2 [6]): 421 nM
- Ki (Cannabinoid receptor 2 [6]): 211 nM

SMILES: CCCCCc1cc(O)c2c(c1)OC(C)(C)C1=C2C(O)C(C)(OC)CC1 (stereo unspecified)
- Emax (Cannabinoid receptor 2 [9]): 40%
- IC50 (Cannabinoid receptor 1 [4]): 1080 nM
- Ki (Cannabinoid receptor 1 [4]): 538 nM
- IC50 (Leishmania donovani; [11]): 35 µg/mL (≈ 97.1 µM)
- IC90 (Leishmania donovani; [12]): > 40 µg/mL
- Emax (Cannabinoid receptor 1 [10]): 20%
- IC50 (Cannabinoid receptor 2 [6]): 599 nM
- Ki (Cannabinoid receptor 2 [6]): 300 nM

SMILES: C=C1C[C@H]2C3=C(OC(C)(C)[C@@H]2CC1OO)C(=O)C(CCCCC)=CC3=O (stereo in doubt; 25)
- MIC (Nakaseomyces glabratus): inactive
- MIC (Pichia kudriavzevii): inactive

SMILES: CCCCCC1=CC(=O)C2=C(OC(C)(C)[C@@H]3C=CC(C)(OO)C[C@@H]23)C1=O (stereo partly specified)
- MIC (Nakaseomyces glabratus; Nakaseomyces glabratus): 10 µg/mL (≈ 27.7 µM)
- IC50 (Nakaseomyces glabratus; Nakaseomyces glabratus, read-out: IC50): 6.54 µg/mL (≈ 18.1 µM)
- MIC (Staphylococcus aureus [7]; Staphylococcus aureus): 5 µg/mL (≈ 13.9 µM)
- IC50 (Staphylococcus aureus [7]; [14]): 2.63 µg/mL (≈ 7.3 µM)
- IC50 (Leishmania donovani; [11]): 0.7 µg/mL (≈ 1.94 µM)
- IC90 (Leishmania donovani; [12]): 1.2 µg/mL (≈ 3.33 µM)
- MIC (Pichia kudriavzevii; Pichia kudriavzevii): 10 µg/mL (≈ 27.7 µM)
- IC50 (Pichia kudriavzevii; Pichia kudriavzevii, read-out: IC50): 5.77 µg/mL (≈ 16 µM)
- IC50 (Cryptococcus neoformans; [13]): 0.93 µg/mL (≈ 2.58 µM)
- MIC (Cryptococcus neoformans; [15]): 2.5 µg/mL (≈ 6.94 µM)
- IC50 (Staphylococcus aureus [8]; [14]): 1.3 µg/mL (≈ 3.61 µM)
- MIC (Staphylococcus aureus [8]; [16]): 2.5 µg/mL (≈ 6.94 µM)

SMILES: CCCCCC1=CC(=O)C2=C(OC(C)(C)[C@@H]3CC[C@](C)(OCC)C=C23)C1=O
- IC50 (Plasmodium falciparum [1]): 0.2 µg/mL (≈ 0.537 µM)
- IC50 (Nakaseomyces glabratus): Not Active
- MIC (Nakaseomyces glabratus): inactive
- IC50 (Cannabinoid receptor 1 [4]): 1840 nM
- Ki (Cannabinoid receptor 1 [4]): 919 nM
- MIC (Staphylococcus aureus [7]; Staphylococcus aureus): 2.5 µg/mL (≈ 6.71 µM)
- IC50 (Staphylococcus aureus [7]; [14]): 1.36 µg/mL (≈ 3.65 µM)
- IC50 (Leishmania donovani; [11]): 0.06 µg/mL (≈ 0.161 µM)
- IC90 (Leishmania donovani; [12]): 0.13 µg/mL (≈ 0.349 µM)
- IC50 (Plasmodium falciparum [2]): 0.16 µg/mL (≈ 0.43 µM)
- IC50 (KB): 5.25 µg/mL (≈ 14.1 µM)
- IC50 (Cannabinoid receptor 2 [6]): 4070 nM
- Ki (Cannabinoid receptor 2 [6]): 2030 nM
- IC50 (LLC-PK1): 2.25 µg/mL (≈ 6.04 µM)
- IC50 (Pichia kudriavzevii): Not Active
- MIC (Pichia kudriavzevii): inactive
- IC50 (Cryptococcus neoformans; [13]): 0.7 µg/mL (≈ 1.88 µM)
- MIC (Cryptococcus neoformans; [15]): 2.5 µg/mL (≈ 6.71 µM)
- IC50 (Vero): 4.1 µg/mL (≈ 11 µM)
- IC50 (Staphylococcus aureus [8]; [14]): 1.35 µg/mL (≈ 3.62 µM)
- MIC (Staphylococcus aureus [8]; [16]): 2.5 µg/mL (≈ 6.71 µM)
- IC50 (SK-OV-3): 4.35 µg/mL (≈ 11.7 µM)
- IC50 (BT-549): 4.2 µg/mL (≈ 11.3 µM)

SMILES: C[C@@H]1[C@H](O)[C@@H](C)/C=C/C=C/C=C/C=C/C=C/C=C/C=C/[C@H](O[C@@H]2O[C@H](C)[C@@H](O)[C@H](N)[C@@H]2O)C[C@@H]2O[C@](O)(C[C@@H](O)C[C@@H](O)[C@H](O)CC[C@@H](O)C[C@@H](O)CC(=O)O[C@H]1C)C[C@H](O)[C@H]2C(=O)O [AMPHOTERICIN B]
- IC50 (Leishmania donovani; [11]): 0.16 µg/mL (≈ 0.173 µM)
- IC90 (Leishmania donovani; [12]): 0.33 µg/mL (≈ 0.357 µM)
- IC50 (Cryptococcus neoformans; [13]): 1.36 µg/mL (≈ 1.47 µM)
- MIC (Cryptococcus neoformans; [15]): 2.5 µg/mL (≈ 2.71 µM)

SMILES: CCCCCc1cc(OC(C)=O)c2c(c1)OC(C)(C)[C@@H]1CC=C(C)C[C@@H]21
- IC50 (Cannabinoid receptor 2 [3]): 518 nM
- Ki (Cannabinoid receptor 2 [3]): 259 nM
- IC50 (Cannabinoid receptor 1 [4]): 88 nM
- Ki (Cannabinoid receptor 1 [4]): 44 nM
- IC50 (Cannabinoid receptor 1 [5]): 87 nM
- Ki (Cannabinoid receptor 1 [5]): 43 nM
- IC50 (Cannabinoid receptor 2 [6]): 316 nM
- Ki (Cannabinoid receptor 2 [6]): 158 nM

SMILES: N=C(N)c1ccc(OCCCCCOc2ccc(C(=N)N)cc2)cc1 [PENTAMIDINE]
- IC90 (Leishmania donovani; [12]): 2 µg/mL (≈ 5.87 µM)

SMILES: C=C1C[C@H]2C3=C(OC(C)(C)[C@@H]2CC1OO)C(=O)C(CCCCC)=CC3=O (stereo in doubt; 26)
- IC50 (Staphylococcus aureus [7]): 15.3 µg/mL (≈ 42.4 µM)
- IC50 (Leishmania donovani): 3.1 µg/mL (≈ 8.6 µM)
- IC90 (Leishmania donovani): 8 µg/mL (≈ 22.2 µM)
- IC50 (LLC-PK1): 9.95 µg/mL (≈ 27.6 µM)
- IC50 (Pichia kudriavzevii): 20 µg/mL (≈ 55.5 µM)
- IC50 (Cryptococcus neoformans): 2.05 µg/mL (≈ 5.69 µM)
- MIC (Cryptococcus neoformans): 5 µg/mL (≈ 13.9 µM)
- IC50 (SK-MEL): Not Active
- IC50 (Staphylococcus aureus [8]): 2.41 µg/mL (≈ 6.69 µM)
- MIC (Staphylococcus aureus [8]): 5 µg/mL (≈ 13.9 µM)

SMILES: CCCCCc1cc2c(c(OS(=O)(=O)c3ccc(C)cc3)c1)[C@H]1[C@@H](CC=C(C)[C@@H]1OO)C(C)(C)O2
- IC50 (Cannabinoid receptor 1 [4]): 1020 nM
- Ki (Cannabinoid receptor 1 [4]): 512 nM
- IC50 (Cannabinoid receptor 2 [6]): 851 nM
- Ki (Cannabinoid receptor 2 [6]): 426 nM
